Laboratory results as given in ChEMBL document CHEMBL1145162, “6-aryl-8H-indeno[1,2-d]thiazol-2-ylamines: A1 adenosine receptor agonist allosteric enhancers having improved potency” (J Med Chem, 2005).

Legend:
[1] = target: T1, Adenosine receptor A3 (Homo sapiens) (UniProt P0DMS8); assay: In vitro allosteric enhancer (AE) activity for adenosine A3 receptor at 50 uM
T1 sequence (whole entry): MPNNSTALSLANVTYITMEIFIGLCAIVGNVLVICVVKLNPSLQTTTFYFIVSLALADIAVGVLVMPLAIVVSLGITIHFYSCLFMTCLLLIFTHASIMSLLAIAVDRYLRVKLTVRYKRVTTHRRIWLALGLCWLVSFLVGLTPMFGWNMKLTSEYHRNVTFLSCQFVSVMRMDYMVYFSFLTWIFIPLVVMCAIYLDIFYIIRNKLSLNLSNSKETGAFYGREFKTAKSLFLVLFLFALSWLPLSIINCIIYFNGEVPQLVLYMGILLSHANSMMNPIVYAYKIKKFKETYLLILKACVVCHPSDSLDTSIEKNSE

[2] = target: T2, Adenosine receptor A1 (Homo sapiens) (UniProt P30542); assay: In vitro allosteric enhancer (AE) activity for adenosine A1 receptor maximal score from curve fitting
T2 sequence (whole entry): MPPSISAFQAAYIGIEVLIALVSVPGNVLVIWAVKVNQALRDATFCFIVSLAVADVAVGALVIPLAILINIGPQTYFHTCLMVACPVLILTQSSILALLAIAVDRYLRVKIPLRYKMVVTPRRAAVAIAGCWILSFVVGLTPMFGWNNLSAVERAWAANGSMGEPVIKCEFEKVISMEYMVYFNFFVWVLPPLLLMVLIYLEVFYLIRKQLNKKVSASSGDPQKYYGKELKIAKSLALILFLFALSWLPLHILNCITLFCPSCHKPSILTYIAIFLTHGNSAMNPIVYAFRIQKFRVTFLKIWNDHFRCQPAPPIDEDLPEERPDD

[3] = target: T2, Adenosine receptor A1 (Homo sapiens); assay: Allosteric enhancer activity against adenosine A1 receptor
[4] = target: T2, Adenosine receptor A1 (Homo sapiens); assay: In vitro allosteric enhancer (AE) activity for adenosine A1 receptor at 50 uM
Method in brief: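 Single-point screen on membranes from CHO-K1 cells stably expressing hA1AR. Candidate enhancer was added at 50 μM final for 5 min. Dissociation was then started with 8-cyclopentyltheophylline plus GTPγS and run 10 min. Score = % specific agonist binding remaining; two to three assays, each in triplicate.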

[5] = target: Adenosine receptor A2a (Homo sapiens) (UniProt P29274); assay: In vitro allosteric enhancer (AE) activity for adenosine A2A receptor at 50 uM
Adenosine receptor A1 = target: T3, Adenosine receptor A1 (Homo sapiens, UniProt P30542); assay: Antagonist activity against adenosine A1 receptor; type: functional; design: concentration or dose not given beside the values
T3 sequence (P30542 whole entry): T2 sequence (whole entry)
Method in brief: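 Equilibrium binding on CHO-K1 hA1AR membranes (15 μg) in 10 mM HEPES pH 7.4, 1 mM EDTA, 1 U/mL adenosine deaminase, 4 nM [3H]CPX. Mixed with an equal volume of 200 μM enhancer in HEPES–10% DMSO; 200 μM NECA for nonspecific binding. Incubated 3 h at room temperature, then filtered.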

Chain of Adenosine receptor A2a (Homo sapiens) (P29274 whole entry): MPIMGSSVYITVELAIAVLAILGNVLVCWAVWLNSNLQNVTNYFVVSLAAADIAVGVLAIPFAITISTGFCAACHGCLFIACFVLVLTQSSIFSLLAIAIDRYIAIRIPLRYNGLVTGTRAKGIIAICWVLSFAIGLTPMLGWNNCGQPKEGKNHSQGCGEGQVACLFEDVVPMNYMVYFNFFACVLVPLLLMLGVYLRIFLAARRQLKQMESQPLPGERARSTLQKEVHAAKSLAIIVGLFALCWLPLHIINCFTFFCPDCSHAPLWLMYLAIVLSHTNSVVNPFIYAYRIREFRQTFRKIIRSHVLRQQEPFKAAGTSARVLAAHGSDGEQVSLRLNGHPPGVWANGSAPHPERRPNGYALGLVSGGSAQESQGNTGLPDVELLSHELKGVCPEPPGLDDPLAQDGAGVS

EC50 [3] | Inhibition (Adenosine receptor A1) | SMILES | Alloste ic enhan er (AE) [1] | Allosteric enhancer (AE) [2] | Alloste ic enhan er (AE) [4] | Alloste ic enhan er (AE) [5]
5.1 µM | > 10% | Nc1nc2c(s1)Cc1cc(-c3ccccc3C(F)(F)F)ccc1-2 | 6.6% | 57% | 50.1% | 0%
> 10 µM | 8% | Nc1nc2c(s1)Cc1cc(-c3ccc(Cl)c(Cl)c3)ccc1-2 | 0% | 22.6% | 45.3% | 0%
> 10 µM | 18% | COc1ccc(-c2ccc3c(c2)Cc2sc(N)nc2-3)c(OC)c1OC | 0% |  | 64.5% | 0.3%
> 10 µM | 36.7% | Nc1nc2c(s1)Cc1cc(-c3ccc(O)cc3)ccc1-2 | 1% |  | 4% | 0%
> 10 µM | > 10% | Nc1nc2c(s1)Cc1cc(-c3ccc(C(F)(F)F)cc3)ccc1-2 | 0% |  | 8.9% | 0%
> 10 µM | > 10% | Nc1nc2c(s1)Cc1cc(-c3ccccc3)ccc1-2 | 1.6% |  | 8.2% | 0%
> 10 µM | 8.3% | Nc1nc2c(s1)Cc1cc(-c3cccc([N+](=O)[O-])c3)ccc1-2 | 0% |  | 13% | 0%
> 10 µM | 30.1% | Cc1ccc(-c2ccc3c(c2)Cc2sc(N)nc2-3)cc1C | 0% |  | 52% | 0%
> 10 µM | > 10% | Nc1nc2c(s1)Cc1cc(-c3cccc(Cl)c3)ccc1-2 | 1% |  | 22.7% | 0%
> 10 µM | > 10% | Nc1nc2c(s1)Cc1cc(-c3cccc(C(F)(F)F)c3)ccc1-2 | 0% |  | 15.8% | 0%
> 10 µM | 16% | COc1ccc(-c2ccc3c(c2)Cc2sc(N)nc2-3)c(OC)c1 | 1.9% |  | 73% | 0%
> 10 µM | > 10% | Nc1nc2c(s1)Cc1cc(-c3ccc(F)cc3)ccc1-2 | 11.8% |  | 54.4% | 0%
> 10 µM | 19.3% | COc1cccc(-c2ccc3c(c2)Cc2sc(N)nc2-3)c1 | 1.8% |  | 64% | 0%
6.3 µM | 8.3% | Nc1nc2c(s1)Cc1cc(-c3ccccc3[N+](=O)[O-])ccc1-2 | 0% | 49.7% | 40.1% | 0%
> 10 µM | 11.8% | COc1cc(-c2ccc3c(c2)Cc2sc(N)nc2-3)cc(OC)c1OC | 0.8% |  | 23.3% | 0%
 |  | COc1ccc2cc(-c3ccc4c(c3)Cc3sc(N)nc3-4)ccc2c1 | 0% |  | 24.4% | 0%
3 µM | > 13% | Nc1nc2c(s1)Cc1cc(-c3cccc4ccccc34)ccc1-2 | 4.2% | 65.6% | 61.2% | 0%
7.3 µM | > 10% | Cc1ccc(C)c(-c2ccc3c(c2)Cc2sc(N)nc2-3)c1 | 0% | 51% | 47.7% | 0%
> 10 µM | 36.7% | Nc1nc2c(s1)Cc1cc(-c3cccc(O)c3)ccc1-2 | 1% |  | 10% | 0%
> 10 µM | 34.4% | Cc1ccccc1-c1ccc2c(c1)Cc1sc(N)nc1-2 | 0% |  | 36.6% | 0%
 |  | Nc1nc2c(s1)Cc1cc(-c3ccsc3)ccc1-2 | 3.8% |  | 68.8% | 0%
 |  | Nc1nc2c(s1)Cc1cc(-c3cccs3)ccc1-2 | 1.8% |  | 32% | 0%
> 10 µM | > 10% | Nc1nc2c(s1)Cc1cc(-c3cccc(F)c3)ccc1-2 | 3.6% |  | 42.8% | 0%
> 10 µM | 13.2% | Nc1nc2c(s1)Cc1cc(-c3ccccc3F)ccc1-2 | 3.6% |  | 4.9% | 0%
 |  | Nc1nc2c(s1)Cc1cc(-c3cc4ccccc4o3)ccc1-2 | 11.9% |  | 51% | 0.8%
> 10 µM |  | Cc1sc(N)c(C(=O)c2cccc(C(F)(F)F)c2)c1C | 5% |  | 20% | 0%
> 10 µM | > 8.7% | Cc1cc(C)cc(-c2ccc3c(c2)Cc2sc(N)nc2-3)c1 | 0% |  | 10.5% | 0%
> 10 µM | > 10% | Nc1nc2c(s1)Cc1cc(-c3ccccc3Cl)ccc1-2 | 0% |  | 36.7% | 0%
> 10 µM | 43.5% | COc1ccccc1-c1ccc2c(c1)Cc1sc(N)nc1-2 | 1% |  | 38% | 0%
> 10 µM | > 4.2% | Nc1nc2c(s1)Cc1cc(-c3ccc4ccccc4c3)ccc1-2 | 4.5% |  | 38.6% | 0%
